Among the data in ChEMBL document CHEMBL1146717, “Investigation of novel fumagillin analogues as angiogenesis inhibitors” (Bioorg Med Chem Lett, 2004) are Activity, EC50 and IC50 values, retold here.

The structures appear in SMILES notation.

Usually EC50 stands for the concentration that produces a half-maximal response. The term IC50 denotes the concentration that gives 50% inhibition. A lower IC50 goes with greater potency.

Assay [1] deals with HUVEC. Description: Percent stability after 0 hr in HUVEC culture medium; expressed as % remaining. Type of assay: functional, Homo sapiens.
Assay [2] deals with HUVEC. In words: Percent remained in HUVEC lysate after 0.5 hr in presence of epoxide hydrolase (EH) along with inhibitor (Compound used as hydrolysate); Expressed as % remaining. Type of assay: functional, Homo sapiens. A digest of the protocol:
(§1)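 Epoxide hydrolase (1 mg/mL protein, final) was co-incubated at 37 °C with the compound (2 mM) plus cyclohexene oxide (50 mM) as EH inhibitor. Substrate remaining and hydrolysate were quantified at 3 min, 0.5 h and 2 h as % values, with an estimated error of 10–15%.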

Assay [3] has as its system HUVEC. In words: Percent stability determined after 20 hr in HUVEC lysate; expressed as % remaining. Type of assay: functional, Homo sapiens. A digest of the protocol:
(§2)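 Compound (1 mM) was incubated in HUVEC lysate at 37 °C and sampled at 0, 4 and 20 h. Results are expressed as % of compound remaining, with an estimated measurement error of 10–15%.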

In assay [4] the test system is HUVEC. Description: Percent remained in HUVEC lysate after 3 min in presence of epoxide hydrolase (EH) (Control = 100) (Compound used as substrate); Expressed as % remaining. The class given is functional, Homo sapiens. Summed up: (§3)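 Each compound at 2 mM incubated at 37 °C with epoxide hydrolase (1 mg/mL protein, final), alongside a no-enzyme control. Substrate remaining and hydrolysate formed were quantified at 3 min, 0.5 h and 2 h as % values. Estimated measurement error is 10–15%.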

Assay [5] concerns HUVEC. Description: Percent remained in HUVEC lysate after 2 hr in presence of epoxide hydrolase (EH) (Compound used as hydrolysate); Expressed as % remaining. Type of assay: functional, Homo sapiens. Summed up:
as §3

In assay [6] the test system is HUVEC. In words: Percent remained in HUVEC lysate after 3 min in presence of epoxide hydrolase (EH) along with inhibitor (Control = 100) (Compound used as substrate); Expressed as % remaining. The class given is functional, Homo sapiens. Summed up: as §1
The subject of assay [7] is HUVEC. Description: Percent remained in HUVEC lysate after 2 hr in presence of epoxide hydrolase (EH) along with inhibitor (Compound used as hydrolysate); Expressed as % remaining. The class given is functional, Homo sapiens. A digest of the protocol:
as §1

Assay [8] concerns HUVEC. Description: Tested for inhibition of the human umbilical vein endothelial cell (HUVEC) proliferation.
The test system of assay [9] is HUVEC. Description: Percent remained in HUVEC lysate after 0.5 hr in presence of epoxide hydrolase (EH) along with inhibitor (Control = 103) (Compound used as substrate); Expressed as % remaining. The class given is functional, Homo sapiens. Summed up:
as §1

Assay [10] deals with HUVEC. Description: Percent stability determined after 0 hr in HUVEC lysate; expressed as % remaining. The class given is functional, Homo sapiens. A digest of the protocol: as §2
Assay [11] relates to HUVEC. In words: Percent stability after 4 hr in HUVEC culture medium; expressed as % remaining. The class given is functional, Homo sapiens.
For assay [12], the system named is HUVEC. In words: Percent remained in HUVEC lysate after 0.5 hr in presence of epoxide hydrolase (EH) (Compound used as hydrolysate); Expressed as % remaining. Type of assay: functional, Homo sapiens. Summed up:
as §3

The subject of assay [13] is HUVEC. In words: Percent remained in HUVEC lysate after 0.5 hr in presence of epoxide hydrolase (EH) (Control = 103) (Compound used as substrate); Expressed as % remaining. Type of assay: functional, Homo sapiens. Summed up: as §3
Assay [14] relates to HUVEC. In words: Percent stability after 4 hr in HUVEC lysate; Expressed as % remaining. Type of assay: functional, Homo sapiens. Summed up:
as §2

The test system of assay [15] is HUVEC. In words: Percent remained in HUVEC lysate after 2 hr in presence of epoxide hydrolase (EH) along with inhibitor (Control = 103) (Compound used as substrate); Expressed as % remaining. Type of assay: functional, Homo sapiens. Summed up: as §1
The subject of assay [16] is HUVEC. In words: Percent stability after 20 hr in HUVEC culture medium; expressed as % remaining. Type of assay: functional, Homo sapiens.
Assay [17] relates to HUVEC. In words: Percent remained in HUVEC lysate after 2 hr in presence of epoxide hydrolase (EH) (Control = 100) (Compound used as substrate); Expressed as % remaining. The class given is functional, Homo sapiens. A digest of the protocol: as §3
The test system of assay [18] is HUVEC. Description: Percent remained in HUVEC lysate after 3 min in presence of epoxide hydrolase (EH) (Compound used as hydrolysate); Expressed as % remaining. Type of assay: functional, Homo sapiens. A digest of the protocol: as §3
Assay [19] has as its system HUVEC. Description: Percent stability determined after 4 hr in HUVEC culture medium; Expressed as % remaining. Type of assay: functional, Homo sapiens.
In assay [20] the test system is HUVEC. Description: Percent stability determined after 20 hr in HUVEC lysate; Expressed as % remaining. The class given is functional, Homo sapiens. Summed up: as §2
The subject of assay [21] is HUVEC. Description: Percent stability determined after 0 hr in HUVEC culture medium; Expressed as % remaining. Type of assay: functional, Homo sapiens.
The subject of assay [22] is HUVEC. Description: Percent stability determined after 4 hr in HUVEC lysate; Expressed as % remaining. Type of assay: functional, Homo sapiens. Summed up: as §2
The test system of assay [23] is HUVEC. Description: Percent stability determined after 20 hr in HUVEC culture medium; Expressed as % remaining. The class given is functional, Homo sapiens.
Assay [24] deals with HUVEC. Description: Percent stability determined after 0 hr in HUVEC lysate; Expressed as % remaining. Type of assay: functional, Homo sapiens. A digest of the protocol:
as §2

The target of assay [25] is Methionine aminopeptidase 2 (Homo sapiens, UniProt P50579). In words: Inhibitory activity against Methionine aminopeptidase 2.
Assay [26] relates to HUVEC. Description: Percent remained in HUVEC lysate after 2 hr in presence of epoxide hydrolase (EH) along with inhibitor (Control = 106) used as substrate; Expressed as % remaining. The class given is functional, Homo sapiens. A digest of the protocol: as §1
In assay [27] the test system is HUVEC. In words: Percent remained in HUVEC lysate after 0.5 hr in presence of epoxide hydrolase (EH) along with inhibitor (Control = 92) (Compound used as substrate); Expressed as % remaining. The class given is functional, Homo sapiens. A digest of the protocol:
as §1

Assay [28] relates to HUVEC. In words: Percent remained in HUVEC lysate after 3 min in presence of epoxide hydrolase (EH) used as hydrolysate; Expressed as % remaining. The class given is functional, Homo sapiens. A digest of the protocol:
as §3

The test system of assay [29] is HUVEC. In words: Percent remained in HUVEC lysate after 2 hr in presence of epoxide hydrolase (EH) along with inhibitor (Control = 90) (Compound used as substrate); Expressed as % remaining. Type of assay: functional, Homo sapiens. Summed up: as §1

Methionine aminopeptidase 2, sequence (P50579 whole entry): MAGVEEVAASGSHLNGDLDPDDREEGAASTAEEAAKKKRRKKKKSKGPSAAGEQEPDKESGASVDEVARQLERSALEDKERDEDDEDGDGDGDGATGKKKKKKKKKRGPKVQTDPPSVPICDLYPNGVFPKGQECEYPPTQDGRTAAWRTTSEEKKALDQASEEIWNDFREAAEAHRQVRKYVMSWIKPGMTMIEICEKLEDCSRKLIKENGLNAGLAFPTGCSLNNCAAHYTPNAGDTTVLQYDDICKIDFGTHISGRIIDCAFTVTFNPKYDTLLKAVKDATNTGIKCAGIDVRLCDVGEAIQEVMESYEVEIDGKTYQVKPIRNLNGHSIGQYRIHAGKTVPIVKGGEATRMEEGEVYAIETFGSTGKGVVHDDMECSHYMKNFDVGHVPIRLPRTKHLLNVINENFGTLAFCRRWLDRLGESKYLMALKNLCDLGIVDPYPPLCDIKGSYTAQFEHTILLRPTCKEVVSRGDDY

`CO[C@@H]1[C@H](OC(N)=O)CC[C@]2(CO2)[C@H]1/C(C)=N/OCc1ccccc1`: the Activity turned out to be 100% in the assay on HUVEC [1]; 15% in the assay on HUVEC [2]; 3% in the assay with HUVEC [3]; 10% with HUVEC [4]; 100% in the assay on HUVEC [5]; 106% in the assay on HUVEC [6]. Further, the Activity in the assay on HUVEC [7] is recorded as 60%; in the assay with HUVEC [9], 95%; in the assay with HUVEC [10], 100%; in the assay on HUVEC [11], 90%; with HUVEC [12] it was 95%; with HUVEC [13], 2%. The Activity with HUVEC [14] is 20%; in the assay with HUVEC [15] it was 60%; with HUVEC [16], 69%; with HUVEC [17], 1%; in the assay on HUVEC [18], 93%. Also, in the assay on HUVEC [8], it took 88 nM to reach a half-maximal effect (EC50).
Take `CO[C@@H]1[C@H](OC(C)=O)CC[C@]2(CO2)[C@H]1/C(C)=N/OCc1ccccc1`: the EC50 with HUVEC [8] amounted to 450 nM.
Consider `CCN1CCN(C(=O)O[C@@H]2CC[C@]3(CO3)[C@@H]([C@@]3(C)O[C@@H]3CC=C(C)C)[C@@H]2OC)CC1`, for which the Activity with HUVEC [19] is listed as 95%; with HUVEC [20], 76%; in the assay on HUVEC [21], 100%; in the assay on HUVEC [22], 91%; in the assay on HUVEC [23], 75%; with HUVEC [24] it was 100%.
On to `CO[C@@H]1[C@H](OC(=O)/C=C/C=C/C=C/C=C/C(=O)O)CC[C@]2(CO2)[C@H]1[C@@]1(C)O[C@@H]1CC=C(C)C` [FUMAGILLIN], for which a half-maximal effect in the assay with HUVEC [8] (EC50) was put at 0.82 nM. It took 0.63 nM to reach half-maximal inhibition in assay [25] (IC50).
For the compound `CO[C@@H]1[C@H](OC(N)=O)CC[C@]2(CO2)[C@H]1[C@@]1(C)O[C@@H]1CC=C(C)C`, the Activity is 84% in the assay on HUVEC [4]; 100% in the assay on HUVEC [5]; 98% with HUVEC [6]; 109% in the assay on HUVEC [9]; 107% in the assay on HUVEC [26]; 103% in the assay on HUVEC [12]. Besides, in the assay on HUVEC [18], the Activity is 22%. In addition, the EC50 with HUVEC [8] was 0.65 nM.
In turn, `CO[C@@H]1[C@H](OC(C)=O)CC[C@]2(CO2)[C@H]1[C@@]1(C)O[C@@H]1CC=C(C)C` displayed an EC50 in the assay on HUVEC [8] of 3 nM.
Regarding `CO[C@@H]1[C@H](OC(N)=O)CC[C@]2(CO2)[C@H]1/C(C)=C/CC=C(C)C`, the Activity stood at 75% in the assay with HUVEC [27]; 100% with HUVEC [1]; 21% in the assay on HUVEC [2]; 1% with HUVEC [3]; 18% in the assay with HUVEC [4]; 100% with HUVEC [5]. The Activity in the assay on HUVEC [6] is listed as 108%; with HUVEC [7] it was 87%; in the assay on HUVEC [10], 100%; in the assay with HUVEC [28], 77%; in the assay with HUVEC [11], 76%; in the assay with HUVEC [29], 5%. Moreover, the Activity in the assay with HUVEC [12] stood at 79%; with HUVEC [14] it was 36%; in the assay on HUVEC [16], 68%. Further, the EC50 in the assay with HUVEC [8] was found to be 490 nM.
